Measurements reported in ChEMBL document CHEMBL1139810, “Novel anti-infection agents: small-molecule inhibitors of bacterial transcription factors” (Bioorg Med Chem Lett, 2007).
pIC50: −log10 of the molar value.

Assays:
Escherichia coli [1] = assay: Inhibition of Escherichia coli SoxS binding to DNA at 50 ug/mL
Escherichia coli [2] = assay: Inhibition of Escherichia coli SoxS binding to DNA at 25 ug/mL
[3] = Inhibition of Escherichia coli SoxS binding to DNA
Staphylococcus aureus = assay: Antimicrobial activity against antibiotic-susceptible Staphylococcus aureus RN450; assay type: functional
Escherichia coli [4] = assay: Antimicrobial activity against antibiotic-susceptible Escherichia coli ML308-225; assay type: functional
Escherichia coli [5] = assay: Inhibition of Escherichia coli Rob binding to DNA; assay type: functional, organism-based
[6] = target: T1, HTH-type transcriptional regulator ExsA (Pseudomonas aeruginosa (strain ATCC 15692 / PAO1 / 1C / PRS 101 / LMG12228), UniProt P26993); assay: Inhibition of Pseudomonas aeruginosa ExsA binding to DNA
T1 sequence (P26993 whole entry): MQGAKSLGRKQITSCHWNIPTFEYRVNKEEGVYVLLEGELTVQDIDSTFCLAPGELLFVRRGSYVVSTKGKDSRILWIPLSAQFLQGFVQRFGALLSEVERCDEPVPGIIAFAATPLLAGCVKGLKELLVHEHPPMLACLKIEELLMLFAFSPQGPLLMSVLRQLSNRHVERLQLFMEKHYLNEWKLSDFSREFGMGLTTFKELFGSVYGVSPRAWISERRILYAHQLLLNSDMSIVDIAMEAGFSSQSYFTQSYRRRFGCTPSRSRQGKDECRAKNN

[7] = Inhibition of Salmonella Typhimurium Rma binding to DNA; set-up: species or system Salmonella enterica subsp. enterica serovar Typhimurium
Escherichia coli [8] = assay: Reduction of colony formation in urinary tract infection mouse model assessed per gram of kidney at 10 mg/kg, ip; assay type: functional; settings: route intraperitoneal
[9] = Inhibition of Escherichia coli MarA binding to DNA
Method in brief: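 Binding of the 6-His-tagged Mar protein (20 nM) to biotinylated double-stranded target DNA (2 nM) was measured with test compound on streptavidin-coated wells. After washing, retained protein was read by luminescence, and inhibition appeared as signal loss. Selected compounds were also incubated with DNA and run on agarose gels to check whether they altered DNA structure.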

[10] = Inhibition of Proteus mirabilis PqrA binding to DNA

Compound | inhibition (Escherichia coli [1]) [%] | further results
CC(C)(C)c1ccc2nc(-c3ccccc3)n(O)c2c1 | 0 | 
O=C(Nc1ccc(-c2nc3ccc([N+](=O)[O-])cc3n2O)cc1)c1ccccc1 | 100 | inhibition (Escherichia coli [2]): 100%; pIC50 [3]: 4.77; MIC (Staphylococcus aureus): > 64 µg/mL; MIC (Escherichia coli [4]): > 64 µg/mL
O=[N+]([O-])c1ccc2nc(-c3ccc(Br)cc3)n(O)c2c1 | 26 | 
COn1c(-c2ccccc2)nc2ccc([N+](=O)[O-])cc21 | 17 | 
On1c(-c2ccccc2)nc2ccccc21 | 0 | 
CS(=O)(=O)c1ccc2nc(-c3ccccc3)n(O)c2c1 | 35 | 
CCOC(=O)COn1c(-c2ccccc2)nc2ccc([N+](=O)[O-])cc21 | 0 | 
C/C(=N/O)c1ccc2nc(-c3ccccc3)n(O)c2c1 | 38 | 
CCCOn1c(-c2ccccc2)nc2ccc([N+](=O)[O-])cc21 | 0 | 
O=C(NCc1ccc(-c2nc3ccc([N+](=O)[O-])cc3n2O)cc1)c1ccccc1 | 44 | 
Cc1ccc(C(=O)Nc2ccc(-c3nc4ccc([N+](=O)[O-])cc4n3O)cc2)cc1 |  | pIC50 [3]: 5.00; MIC (Staphylococcus aureus): > 64 µg/mL; MIC (Escherichia coli [4]): > 64 µg/mL
O=C(Nc1ccc(-c2nc3ccc([N+](=O)[O-])cc3n2O)cc1)c1ccc(F)cc1 |  | pIC50 [3]: 5.55; MIC (Staphylococcus aureus): > 64 µg/mL; MIC (Escherichia coli [4]): > 64 µg/mL; pIC50 (Escherichia coli [5]): 5.33; pIC50 [6]: 5.40; pIC50 [7]: 5.31
CN(C)c1ccc2nc(-c3ccccc3)n(O)c2c1 | 28 | 
CC(=O)Nc1cccc(-c2nc3ccc([N+](=O)[O-])cc3n2O)c1 | 32 | 
Nc1ccc(-c2nc3ccc([N+](=O)[O-])cc3n2O)cc1 | 80 | 
CN(C)c1cccc(-c2nc3ccc([N+](=O)[O-])cc3n2O)c1 | 30 | 
O=[N+]([O-])c1ccc2nc(-c3ccc(O)cc3)n(O)c2c1 | 35 | 
O=[N+]([O-])c1ccc2nc(-c3ccccc3)n(O)c2c1 | 38 | 
COc1ccc2nc(-c3ccccc3)n(O)c2c1 | 0 | 
COc1ccc(C(=O)Nc2ccc(-c3nc4ccc([N+](=O)[O-])cc4n3O)cc2)cc1 |  | pIC50 [3]: 5.60; MIC (Staphylococcus aureus): > 64 µg/mL; MIC (Escherichia coli [4]): > 64 µg/mL; CFU (Escherichia coli [8]): 1

Compound | inhibition (Escherichia coli [1]) [%] | further results
CN(C)c1ccc(-c2nc3ccc([N+](=O)[O-])cc3n2O)cc1 | 75 | 
N#CCOn1c(-c2ccccc2)nc2ccc([N+](=O)[O-])cc21 | 12 | 
NC(=O)c1ccc2nc(-c3ccccc3)n(O)c2c1 | 14 | 
On1c(-c2ccccc2)nc2ccc(C(F)(F)F)cc21 | 26 | 
CC(=O)c1ccc2nc(-c3ccccc3)n(O)c2c1 | 37 | 
O=C(O)c1ccc2nc(-c3ccccc3)n(O)c2c1 | 12 | 
O=[N+]([O-])c1ccc2nc(-c3ccc(Oc4ccccc4)cc3)n(O)c2c1 | 14 | 
CN(C)c1ccc(C(=O)Nc2ccc(-c3nc4ccc([N+](=O)[O-])cc4n3O)cc2)cc1 |  | pIC50 [3]: 6.09; MIC (Staphylococcus aureus): > 64 µg/mL; MIC (Escherichia coli [4]): > 64 µg/mL; pIC50 [9]: 5.92; pIC50 (Escherichia coli [5]): 5.89; pIC50 [6]: 5.72; pIC50 [7]: 5.74; pIC50 [10]: 5.85; CFU (Escherichia coli [8]): 0.5
CC(=O)Nc1ccccc1-c1nc2ccc([N+](=O)[O-])cc2n1O | 31 | 
N#Cc1ccc2nc(-c3ccccc3)n(O)c2c1 | 30 | 
Nc1ccccc1-c1nc2ccc([N+](=O)[O-])cc2n1O | 2 | 
O=C(O)COn1c(-c2ccccc2)nc2ccc([N+](=O)[O-])cc21 | 14 | 
On1c(-c2ccccc2)nc2ccc(F)cc21 | 26 | 
O=C(O)CCOn1c(-c2ccccc2)nc2ccc([N+](=O)[O-])cc21 | 0 | 
O=[N+]([O-])c1ccc2nc(-c3ccccc3)n(OCCO)c2c1 | 0 | 
COc1ccc(-c2nc3ccc([N+](=O)[O-])cc3n2O)cc1 | 12 | 
CC(=O)Nc1ccc(-c2nc3ccc([N+](=O)[O-])cc3n2O)cc1 | 100 | inhibition (Escherichia coli [2]): 58%
Nc1cccc(-c2nc3ccc([N+](=O)[O-])cc3n2O)c1 | 60 | 
O=C(Nc1ccc(-c2nc3ccc([N+](=O)[O-])cc3n2O)cc1)c1cccc(Cl)c1 |  | pIC50 [3]: 5.47; MIC (Staphylococcus aureus): > 64 µg/mL; MIC (Escherichia coli [4]): > 64 µg/mL
NCCOn1c(-c2ccccc2)nc2ccc([N+](=O)[O-])cc21 | 0 | 
